Data as given in ChEMBL document CHEMBL6153131, “Rational Design and Optimization of a Potent IDO1 Proteolysis Targeting Chimera (PROTAC)” (J Med Chem, 2025).
Activity calls are given as the source filed them. The calls are words filed in the database; no cut-off is given here.

What was measured:
[1] = target: T1, Protein cereblon/Indoleamine 2,3-dioxygenase 1 (Homo sapiens, UniProt P14902+Q96SW2); experiment: (§1) PROTAC activity at CRBN/N-terminal HiBiT-tagged IDO1 (unknown origin) transfected in human U87 cells assessed as induction of IDO1 degradation pretreated with IFN-gamma for 24 hrs followed by compound addition and measured after 24 hrs by Nano-Glo HiBiT assay; assay type: cell-based
Summary of the method: (§2)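 U87 cells carrying HiBiT knocked in by CRISPR/Cas9 at the IDO1 N-terminus, treated for 24 h. Degradation read as loss of luminescence. DC50 fitted from the lowest concentration up to maximal degradation, excluding hook-effect points; triplicate mean ± SD.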
Target sequence in this assay (P14902 whole entry): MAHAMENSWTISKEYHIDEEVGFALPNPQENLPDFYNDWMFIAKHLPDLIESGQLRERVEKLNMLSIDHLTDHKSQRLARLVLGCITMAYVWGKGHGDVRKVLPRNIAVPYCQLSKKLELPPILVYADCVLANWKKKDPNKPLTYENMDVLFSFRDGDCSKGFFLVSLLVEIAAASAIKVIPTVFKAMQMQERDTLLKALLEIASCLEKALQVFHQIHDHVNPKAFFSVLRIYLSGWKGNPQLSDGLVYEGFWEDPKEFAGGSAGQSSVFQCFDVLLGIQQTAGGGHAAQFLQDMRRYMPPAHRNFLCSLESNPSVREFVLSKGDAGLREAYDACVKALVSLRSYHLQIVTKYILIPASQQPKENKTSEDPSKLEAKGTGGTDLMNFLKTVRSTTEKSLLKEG
Target sequence in this assay (Q96SW2 whole entry): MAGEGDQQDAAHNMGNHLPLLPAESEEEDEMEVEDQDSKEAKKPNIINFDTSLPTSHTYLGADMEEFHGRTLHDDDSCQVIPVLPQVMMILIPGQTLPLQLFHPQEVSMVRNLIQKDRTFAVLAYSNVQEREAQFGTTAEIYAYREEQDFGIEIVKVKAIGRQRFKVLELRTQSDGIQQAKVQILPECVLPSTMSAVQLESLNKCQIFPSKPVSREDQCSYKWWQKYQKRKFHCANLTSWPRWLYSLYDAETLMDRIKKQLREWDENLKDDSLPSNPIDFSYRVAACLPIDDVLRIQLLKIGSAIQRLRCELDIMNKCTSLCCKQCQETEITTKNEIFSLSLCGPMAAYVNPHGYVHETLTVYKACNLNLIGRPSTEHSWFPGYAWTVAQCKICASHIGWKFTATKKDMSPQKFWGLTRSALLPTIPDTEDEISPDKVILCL

[2] = target: T1, Protein cereblon/Indoleamine 2,3-dioxygenase 1; experiment: as §1, with “degradation by measuring maximum efficacy” for “degradation”, “assay relative to control” for “assay”; assay type: cell-based; summary of the method: as §2
Target sequence in this assay (P14902 whole entry, looked up): as the sequence (P14902 whole entry) above
Target sequence in this assay (Q96SW2 whole entry, looked up): as the sequence (Q96SW2 whole entry) above

[3] = system: Kelly; experiment: Downregulation of EPHX2 protein level in human Kelly cells at 1 uM incubated for 24 hrs by proteomics analysis; assay type: functional, cell-based
[4] = target: T1, Protein cereblon/Indoleamine 2,3-dioxygenase 1; experiment: PROTAC activity at CRBN/IDO1 in human U87 cells assessed as induction of IDO1 degradation by measuring remaining activity at 10 uM pretreated with IFN-gamma for 24 hrs followed by compound addition and measured after 24 hrs by Western blotting analysis (reference value: 100%); assay type: cell-based
Summary of the method: (§3)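 U87 cells given an extended dose range of PROTAC for 24 h, then Western blot for IDO1. IFNγ-induced IDO1 levels normalised to untreated samples. n = 3 independent experiments; mean ± SEM.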
Target sequence in this assay (P14902 whole entry, looked up): as the sequence (P14902 whole entry) above
Target sequence in this assay (Q96SW2 whole entry, looked up): as the sequence (Q96SW2 whole entry) above

[5] = target: T1, Protein cereblon/Indoleamine 2,3-dioxygenase 1; experiment: PROTAC activity at CRBN/IDO1 in human U87 cells assessed as induction of IDO1 degradation by measuring remaining activity at 0.001 uM pretreated with IFN-gamma for 24 hrs followed by compound addition and measured after 24 hrs by Western blotting analysis (reference value: 100%); assay type: cell-based; summary of the method: as §3
Target sequence in this assay (P14902 whole entry, looked up): as the sequence (P14902 whole entry) above
Target sequence in this assay (Q96SW2 whole entry, looked up): as the sequence (Q96SW2 whole entry) above

[6] = target: T1, Protein cereblon/Indoleamine 2,3-dioxygenase 1; experiment: PROTAC activity at CRBN/IDO1 in human U87 cells assessed as induction of IDO1 degradation by measuring maximum efficacy at 300 nM pretreated with IFN-gamma for 24 hrs followed by compound addition and measured after 24 hrs by Western blotting analysis relative to control; assay type: cell-based
Summary of the method: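 IDO1 in U87 cells induced with 50 ng/mL human IFN-γ, then compound given across an extended dose range for 24 h. IDO1 and GAPDH read by Western blot; IDO1 levels normalized to untreated; DC50 from n = 3 independent experiments.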
Target sequence in this assay (P14902 whole entry, looked up): as the sequence (P14902 whole entry) above
Target sequence in this assay (Q96SW2 whole entry, looked up): as the sequence (Q96SW2 whole entry) above

[7] = target: T1, Protein cereblon/Indoleamine 2,3-dioxygenase 1; experiment: Binding affinity to CRBN/6His-tagged recombinant IDO1 (unknown origin) assessed as ternary complex formation by measuring half life by Biolayer Interferometry assay; assay type: protein assay
Target sequence in this assay (P14902 whole entry, looked up): as the sequence (P14902 whole entry) above
Target sequence in this assay (Q96SW2 whole entry, looked up): as the sequence (Q96SW2 whole entry) above

[8] = system: U-87MG ATCC; experiment: Inhibition of kynurenine production in human U87 cells […] and measured after 24 hrs by Ehrlich's reagent based analysis; assay type: functional, cell-based; settings: dose 0.001-10 µM
Summary of the method: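 U87 cells plated, then 24 h later given compound with 50 ng/mL IFN-γ for a total of 24 h. Supernatant kynurenine measured with Ehrlich's reagent; cells without IFN-γ as control; mean ± SEM, Tukey's test.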

[9] = system: Kelly; experiment: Downregulation of ADO protein level in human Kelly cells at 1 uM incubated for 24 hrs by proteomics analysis; assay type: functional, cell-based
[10] = target: Indoleamine 2,3-dioxygenase 1 (Homo sapiens) (UniProt P14902); experiment: Binding affinity to 6His-tagged recombinant IDO1 (unknown origin) assessed as binary complex formation by measuring half life by Biolayer Interferometry assay
Chain of Indoleamine 2,3-dioxygenase 1 (Homo sapiens) (P14902 whole entry, looked up): as the sequence (P14902 whole entry) above

[11] = target: T1, Protein cereblon/Indoleamine 2,3-dioxygenase 1; experiment: PROTAC activity at CRBN/IDO1 in human U87 cells assessed as induction of IDO1 degradation by measuring remaining activity at 1 uM pretreated with IFN-gamma for 24 hrs followed by compound addition and measured after 24 hrs by Western blotting analysis (reference value: 100%); assay type: cell-based; summary of the method: as §3
Target sequence in this assay (P14902 whole entry, looked up): as the sequence (P14902 whole entry) above
Target sequence in this assay (Q96SW2 whole entry, looked up): as the sequence (Q96SW2 whole entry) above

[12] = target: T1, Protein cereblon/Indoleamine 2,3-dioxygenase 1; experiment: PROTAC activity at CRBN/IDO1 in human U87 cells assessed as induction of IDO1 degradation by measuring remaining activity at 0.03 uM pretreated with IFN-gamma for 24 hrs followed by compound addition and measured after 24 hrs by Western blotting analysis (reference value: 100%); assay type: cell-based; summary of the method: as §3
[13] = system: Kelly; experiment: Downregulation of CDK8 protein level in human Kelly cells at 1 uM incubated for 24 hrs by proteomics analysis; assay type: functional, cell-based
[14] = target: T1, Protein cereblon/Indoleamine 2,3-dioxygenase 1; experiment: PROTAC activity at CRBN/IDO1 in human U87 cells assessed as induction of IDO1 degradation by measuring remaining activity at 3 uM pretreated with IFN-gamma for 24 hrs followed by compound addition and measured after 24 hrs by Western blotting analysis (reference value: 100%); assay type: cell-based; summary of the method: as §3
[15] = target: T1, Protein cereblon/Indoleamine 2,3-dioxygenase 1; experiment: PROTAC activity at CRBN/IDO1 in human U87 cells assessed as induction of IDO1 degradation by measuring remaining activity at 0.3 uM pretreated with IFN-gamma for 24 hrs followed by compound addition and measured after 24 hrs by Western blotting analysis (reference value: 100%); assay type: cell-based; summary of the method: as §3
[16] = system: Kelly; experiment: Downregulation of SALL4 protein level in human Kelly cells at 1 uM incubated for 24 hrs by proteomics analysis; assay type: functional, cell-based
[17] = target: T1, Protein cereblon/Indoleamine 2,3-dioxygenase 1; experiment: PROTAC activity at CRBN/IDO1 in human U87 cells assessed as induction of IDO1 degradation by measuring remaining activity at 0.1 uM pretreated with IFN-gamma for 24 hrs followed by compound addition and measured after 24 hrs by Western blotting analysis (reference value: 100%); assay type: cell-based; summary of the method: as §3
[18] = target: T1, Protein cereblon/Indoleamine 2,3-dioxygenase 1; experiment: PROTAC activity at CRBN/IDO1 in human U87 cells assessed as induction of IDO1 degradation by measuring remaining activity at 0.01 uM pretreated with IFN-gamma for 24 hrs followed by compound addition and measured after 24 hrs by Western blotting analysis (reference value: 100%); assay type: cell-based; summary of the method: as §3
[19] = target: T1, Protein cereblon/Indoleamine 2,3-dioxygenase 1; experiment: PROTAC activity at CRBN/IDO1 in human U87 cells assessed as induction of IDO1 degradation by measuring remaining activity at 0.003 uM incubated for 24 hrs by Western blotting analysis (reference value: 100%); assay type: cell-based
[20] = system: U-87MG ATCC; experiment: Inhibition of kynurenine production in human U87 cells at 25 nM pretreated with IFN-gamma for 24 hrs followed by compound addition and measured after 24 hrs by Ehrlich's reagent based analysis; assay type: functional, cell-based

| Compound | DC50 [1] [µM] | Emax [2] [%] | also measured |
| --- | --- | --- | --- |
| C[C@@H](C(=O)Nc1ccc(OC2CCN(C(=O)CCOCCN3CCN(c4cccc5c4C(=O)N(C4CCC(=O)NC4=O)C5=O)CC3)CC2)cc1)[C@H]1CC[C@@H](c2ccnc3ccc(F)cc32)CC1 (stereo not given in full) | > 10 | < 10 | – |
| C[C@@H](C(=O)Nc1ccc(OC2CCN(C(=O)CN3CCC(CN4CCN(c5cccc6c5C(=O)N(C5CCC(=O)NC5=O)C6=O)CC4)CC3)CC2)cc1)[C@H]1CC[C@@H](c2ccnc3ccc(F)cc32)CC1 (stereo not given in full) | > 10 | < 10 | – |
| C[C@@H](C(=O)Nc1cccc(OC2CCN(C(=O)CCN3CCN(c4ccc5c(c4)C(=O)N(C4CCC(=O)NC4=O)C5=O)CC3)CC2)c1)[C@H]1CC[C@@H](c2ccnc3ccc(F)cc32)CC1 (stereo not given in full) | > 10 | < 10 | – |
| C[C@@H](C(=O)Nc1cccc(OC2CCN(C(=O)CN3CCN(c4ccc5c(c4)C(=O)N(C4CCC(=O)NC4=O)C5=O)CC3)CC2)c1)[C@H]1CC[C@@H](c2ccnc3ccc(F)cc32)CC1 (stereo not given in full) | > 10 | < 10 | – |
| C[C@@H](C(=O)Nc1ccc(Cl)c(OC2CCN(C(=O)CCOCCN3CCN(c4ccc5c(c4)C(=O)N(C4CCC(=O)NC4=O)C5=O)CC3)CC2)c1)[C@H]1CC[C@@H](c2ccnc3ccc(F)cc32)CC1 (stereo not given in full) | > 10 | < 10 | – |
| C[C@@H](C(=O)Nc1cccc(OC2CCN(C(=O)CN3CCC(CN4CCN(c5ccc6c(c5)C(=O)N(C5CCC(=O)NC5=O)C6=O)CC4)CC3)CC2)c1)[C@H]1CC[C@@H](c2ccnc3ccc(F)cc32)CC1 (stereo not given in full) | 0.02 | 67 | Activity [3]: Active; Activity [4]: 93%; Activity [5]: 93%; Emax [6]: 68%; T1/2 [7]: 4.27 min; inhibition [8]: Dose-dependent-effect; Activity [9]: Active; T1/2 [10]: 0.883 min; Activity [11]: 37%; Activity [12]: 71%; Activity [13]: Active; Activity [14]: 57%; Activity [15]: 32%; Activity [16]: Active; Activity [17]: 47%; Activity [18]: 84%; Activity [19]: 88% |
| C[C@@H](C(=O)Nc1ccc(Cl)c(OC2CCN(C(=O)CCOCCOCCNc3cccc4c3C(=O)N(C3CCC(=O)NC3=O)C4=O)CC2)c1)[C@H]1CC[C@@H](c2ccnc3ccc(F)cc32)CC1 (stereo not given in full) | > 10 | < 10 | – |
| C[C@@H](C(=O)Nc1ccc(Cl)cc1)[C@H]1CC[C@@H](c2ccnc3ccc(F)cc32)CC1 | – | – | inhibition [20]: Active |
| C[C@@H](C(=O)Nc1ccc(Cl)c(OC2CCN(C(=O)CN3CCC(N4CCN(c5ccc6c(c5)C(=O)N(C5CCC(=O)NC5=O)C6=O)CC4)CC3)CC2)c1)[C@H]1CC[C@@H](c2ccnc3ccc(F)cc32)CC1 (stereo not given in full) | 0.007 | 51 | – |

The next lines start with results.

| DC50 [1] [µM] | Emax [2] [%] | Compound | also measured |
| --- | --- | --- | --- |
| > 10 | < 10 | C[C@@H](C(=O)Nc1ccc(OC2CCN(C(=O)CCOCCOCCNc3ccc4c(c3)C(=O)N(C3CCC(=O)NC3=O)C4=O)CC2)cc1)[C@H]1CC[C@@H](c2ccnc3ccc(F)cc32)CC1 (stereo not given in full) | – |
| > 10 | < 10 | C[C@@H](C(=O)Nc1ccc(Cl)c(OC2CCN(C(=O)CCOCCN3CCN(c4cccc5c4C(=O)N(C4CCC(=O)NC4=O)C5=O)CC3)CC2)c1)[C@H]1CC[C@@H](c2ccnc3ccc(F)cc32)CC1 (stereo not given in full) | – |
| > 10 | < 10 | C[C@@H](C(=O)Nc1ccc(Cl)c(OC2CCN(C(=O)CCOCCOCCNc3ccc4c(c3)C(=O)N(C3CCC(=O)NC3=O)C4=O)CC2)c1)[C@H]1CC[C@@H](c2ccnc3ccc(F)cc32)CC1 (stereo not given in full) | – |
| 0.034 | 21 | C[C@@H](C(=O)Nc1ccc(OC2CCN(C(=O)CN3CCC(N4CCN(c5ccc6c(c5)C(=O)N(C5CCC(=O)NC5=O)C6=O)CC4)CC3)CC2)cc1)[C@H]1CC[C@@H](c2ccnc3ccc(F)cc32)CC1 (stereo not given in full) | – |
| 0.34 | 26 | C[C@@H](C(=O)Nc1ccc(OC2CCN(C(=O)CN3CCC(CN4CCN(c5ccc6c(c5)C(=O)N(C5CCC(=O)NC5=O)C6=O)CC4)CC3)CC2)cc1)[C@H]1CC[C@@H](c2ccnc3ccc(F)cc32)CC1 (stereo not given in full) | – |
| 0.008 | 48 | C[C@@H](C(=O)Nc1ccc(Cl)c(OC2CCN(C(=O)CN3CCC(CN4CCN(c5ccc6c(c5)C(=O)N(C5CCC(=O)NC5=O)C6=O)CC4)CC3)CC2)c1)[C@H]1CC[C@@H](c2ccnc3ccc(F)cc32)CC1 (stereo not given in full) | – |
| > 10 | < 10 | C[C@@H](C(=O)Nc1ccc(Cl)c(OC2CCN(C(=O)CN3CCC(CN4CCN(c5cccc6c5C(=O)N(C5CCC(=O)NC5=O)C6=O)CC4)CC3)CC2)c1)[C@H]1CC[C@@H](c2ccnc3ccc(F)cc32)CC1 (stereo not given in full) | – |
| > 10 | < 10 | C[C@@H](C(=O)Nc1ccc(OC2CCN(C(=O)CCOCCN3CCN(c4ccc5c(c4)C(=O)N(C4CCC(=O)NC4=O)C5=O)CC3)CC2)cc1)[C@H]1CC[C@@H](c2ccnc3ccc(F)cc32)CC1 (stereo not given in full) | – |
